Results pooled from the literature.
Compare with care: the assays were run in different laboratories.
Target: Citron Rho-interacting kinase (CIT, Homo sapiens, UniProt O14578)

Structure (SMILES)	test	conditions	remaining binding [%]
O=c1nc(-c2ccccn2)sc2ccccc12	binding, competition with immobilised ligand	1 µM	100
CC1CCCN1c1nccc(-c2cnn3ncccc23)n1 (stereo not shown)	binding	1 µM	82
FC(F)(F)Oc1cccc(-c2cnc3ccc(-c4ccncc4)nn23)c1	cell-free assay, competition with immobilised ligand	5 µM	34
CS(=O)(=O)c1cc(C2(NC(=O)c3cncc4c3cnn4-c3ccc(F)cc3)CC2)ccn1	cell-free assay, competition with immobilised ligand	1 µM	100
c1cnn2ncc(-c3ccnc(N4CCC45COC5)n3)c2c1	binding	1 µM	84
CC(=O)c1c(NS(C)(=O)=O)c2cc(-c3ccc(Cl)cc3)c(-c3ccc(Cl)cc3Cl)nc2n(C)c1=O	cell-free assay, competition with immobilised ligand	1 µM	96
Cc1cnc(Nc2ccc(C(=O)N3CCC(N4CCCC4)CC3)cc2)nc1-c1cc2ccccc2s1	binding, competition with immobilised ligand	1 µM	65
CN(C)c1ncc(F)c(-c2cnn3ncccc23)n1	binding	1 µM	100
CCC(=O)N[C@H]1CC[C@@H](C(=O)N(C)c2ccc(-c3nc4ccccc4o3)cc2)C1	cell-free assay, competition with immobilised ligand	1 µM	99
CN(C)c1nccc(-c2cnn3ncccc23)n1	binding	1 µM	86
O=C(NCCCN1CCOCC1)c1ccc(Nc2nccc(-c3cc4ccccc4s3)n2)cc1	binding, competition with immobilised ligand	1 µM	77
COc1cnc(Nc2cccc(S(N)(=O)=O)c2)nc1N1CCN(c2ccccc2)C(=O)C1	binding, competition with immobilised ligand	1 µM	100
c1cncc(-c2cccc(Nc3nccc(NC4CCCCC4)n3)c2)c1	binding, competition with immobilised ligand	10 µM	42
CCN1CCN(Cc2ccc(C(=O)Nc3ccc(C)c(Oc4ccc5c(c4)CC(=O)N5)c3)cc2C(F)(F)F)CC1	binding, competition with immobilised ligand	1 µM	65
O=C(c1ccc(Nc2ncc(Cl)c(-c3ccc(Cl)s3)n2)cc1)N1CCC(N2CCCC2)CC1	binding, competition with immobilised ligand	1 µM	30
N[C@@H]1CCN(c2nccc(-c3cnn4ncccc34)n2)C1	binding	1 µM	99
O=C(NCC1CCOCC1)c1n[nH]cc1NC(=O)c1c(F)cccc1F	binding, competition with immobilised ligand	1 µM	100
CN(CCCC(F)(F)F)c1nccc(-c2cnn3ncccc23)n1	binding	1 µM	88
CS(=O)(=O)N1CCCC(NC(=O)[C@H](CCC2CCCCC2)NC(=O)c2ccc(CNC(=O)c3cnc4ccccn34)cc2)C1 (stereo partly shown)	cell-free assay, competition with immobilised ligand	0.1 µM	100
